# Laboratory results published in ChEMBL document CHEMBL1136119, “Novel IKK inhibitors: beta-carbolines” (Bioorg Med Chem Lett, 2003).
# pEC50, pIC50: −log10 of the molar value.
# Key:
# Casein kinase II = Casein kinase II (Homo sapiens, UniProt P19784+P67870+P68400); test: Inhibitory activity against CKII kinase.; assay type: protein-complex assay
# Protein kinase C (PKC) = test: Inhibitory activity against protein kinase C.; assay type: protein assay
# [1] = biological target: T1, cAMP-dependent protein kinase (PKA) (Homo sapiens, UniProt P22694+P17612+P22612); test: Inhibitory activity against protein kinase A.; assay type: protein assay
# [2] = biological target: T2, Inhibitor of nuclear factor kappa-B kinase subunit beta (Homo sapiens, UniProt O14920); test: Inhibitory activity against IkappaB kinase(IKK) isolated from HeLa cells activated with recombinant […] in an ELISA phosphorylation assay.; assay type: cell-free
# T2 sequence (O14920 whole entry): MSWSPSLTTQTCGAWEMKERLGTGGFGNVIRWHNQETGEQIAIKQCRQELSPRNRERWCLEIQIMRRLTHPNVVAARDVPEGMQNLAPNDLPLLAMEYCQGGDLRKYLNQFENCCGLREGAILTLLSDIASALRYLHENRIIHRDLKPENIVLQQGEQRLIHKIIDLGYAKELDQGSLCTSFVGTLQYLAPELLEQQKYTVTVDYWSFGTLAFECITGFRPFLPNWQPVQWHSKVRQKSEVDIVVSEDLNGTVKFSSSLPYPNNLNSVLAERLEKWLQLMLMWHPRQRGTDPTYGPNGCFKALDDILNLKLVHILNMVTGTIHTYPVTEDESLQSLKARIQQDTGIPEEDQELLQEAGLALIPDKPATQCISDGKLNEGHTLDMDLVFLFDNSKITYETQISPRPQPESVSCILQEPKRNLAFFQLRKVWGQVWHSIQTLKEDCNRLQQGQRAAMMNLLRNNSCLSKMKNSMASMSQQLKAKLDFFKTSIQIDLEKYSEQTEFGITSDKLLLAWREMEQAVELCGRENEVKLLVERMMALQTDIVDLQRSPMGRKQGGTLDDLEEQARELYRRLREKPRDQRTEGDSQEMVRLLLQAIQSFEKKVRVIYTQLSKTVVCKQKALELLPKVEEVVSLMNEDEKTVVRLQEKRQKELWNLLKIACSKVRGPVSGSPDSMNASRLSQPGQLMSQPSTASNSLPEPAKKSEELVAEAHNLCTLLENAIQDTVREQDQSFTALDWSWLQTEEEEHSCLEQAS
# Mus musculus = test: Systemic level of TNF-alpha after oral administration in mice; assay type: functional
# In short: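 Female BALB/c mice given compound orally (50 mg/kg, 5 mL/kg), followed by intraperitoneal E. coli LPS (serotype 0127:B8); blood taken by cardiac puncture into heparin after CO2 euthanasia, spun at 4 °C, and plasma TNF-α measured relative to vehicle-treated controls.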
# [3] = biological target: NF-kappa-B essential modulator (Homo sapiens, UniProt Q9Y6K9); test: Inhibition of GST-IkB phosphorylation by TNF-alpha stimulated HeLa cell lysate (IP-IKKgamma); assay type: functional, cell-free
# Sequence of NF-kappa-B essential modulator (Q9Y6K9 whole entry): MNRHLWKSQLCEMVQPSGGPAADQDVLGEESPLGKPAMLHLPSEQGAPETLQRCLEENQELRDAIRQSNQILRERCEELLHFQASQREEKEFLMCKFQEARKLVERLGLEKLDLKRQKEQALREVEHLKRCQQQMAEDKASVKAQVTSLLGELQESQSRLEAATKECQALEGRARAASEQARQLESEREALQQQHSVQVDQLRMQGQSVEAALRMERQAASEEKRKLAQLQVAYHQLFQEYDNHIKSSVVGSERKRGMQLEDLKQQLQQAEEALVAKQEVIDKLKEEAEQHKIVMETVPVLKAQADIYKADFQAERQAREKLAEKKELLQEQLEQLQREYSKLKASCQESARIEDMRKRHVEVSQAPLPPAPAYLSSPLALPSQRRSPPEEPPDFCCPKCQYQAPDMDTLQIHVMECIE
# In short: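 Endogenous IKK complex immunoprecipitated with anti-IKKγ antibody from HeLa cells stimulated with TNF-α (20 ng/mL, 5 min) and lysed in NP-40 IP buffer; beads preincubated with varying inhibitor concentrations 30 min at 30 °C; reaction started with bacterially expressed GST-IκB[5-55] plus MgATP with [γ-32P]ATP, 30 min at 30 °C; phosphorylated substrate quantified by SDS-PAGE and phosphorimaging; IC50.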
# [4] = biological target: Casein kinase II (Homo sapiens) (UniProt P67870+P68400+P19784); test: Inhibition of the casein kinase CKII at 25 uM; assay type: protein-complex assay
# HeLa = test: Inhibition of IkappaB kinase(IKK) from HeLa cells activated by recombinant MEKK1 in ELISA at 25 uM; assay type: cell-based; settings: Homo sapiens
# [5] = biological target: Protein kinase C (PKC) (Homo sapiens) (UniProt O94806+P41743+P17252+P05129+Q05655+P05771+Q05513+Q02156+P24723+Q15139+Q04759); test: Inhibition of Protein kinase C at 25 uM; assay type: protein assay
# [6] = biological target: T1, cAMP-dependent protein kinase (PKA); test: Inhibition of Protein kinase A at 25 uM; assay type: protein assay
# Sequence of Casein kinase II (P67870 whole entry): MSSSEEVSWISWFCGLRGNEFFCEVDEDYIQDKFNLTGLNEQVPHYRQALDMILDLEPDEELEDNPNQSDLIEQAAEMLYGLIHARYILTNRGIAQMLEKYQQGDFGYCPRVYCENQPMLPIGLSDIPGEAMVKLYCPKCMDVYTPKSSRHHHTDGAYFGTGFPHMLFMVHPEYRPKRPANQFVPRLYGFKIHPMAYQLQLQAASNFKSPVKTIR
# Sequence of Casein kinase II (P68400 whole entry): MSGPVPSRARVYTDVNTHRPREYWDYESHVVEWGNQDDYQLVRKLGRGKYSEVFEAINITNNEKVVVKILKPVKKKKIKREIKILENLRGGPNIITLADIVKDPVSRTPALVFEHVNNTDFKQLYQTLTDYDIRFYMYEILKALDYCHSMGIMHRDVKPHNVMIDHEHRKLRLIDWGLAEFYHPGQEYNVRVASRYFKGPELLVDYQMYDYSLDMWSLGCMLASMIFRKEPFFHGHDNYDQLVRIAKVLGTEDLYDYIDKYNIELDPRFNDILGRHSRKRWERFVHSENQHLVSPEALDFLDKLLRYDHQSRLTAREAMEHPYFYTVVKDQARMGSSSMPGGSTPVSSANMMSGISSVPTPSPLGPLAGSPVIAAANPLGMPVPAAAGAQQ
# Sequence of Casein kinase II (P19784 whole entry): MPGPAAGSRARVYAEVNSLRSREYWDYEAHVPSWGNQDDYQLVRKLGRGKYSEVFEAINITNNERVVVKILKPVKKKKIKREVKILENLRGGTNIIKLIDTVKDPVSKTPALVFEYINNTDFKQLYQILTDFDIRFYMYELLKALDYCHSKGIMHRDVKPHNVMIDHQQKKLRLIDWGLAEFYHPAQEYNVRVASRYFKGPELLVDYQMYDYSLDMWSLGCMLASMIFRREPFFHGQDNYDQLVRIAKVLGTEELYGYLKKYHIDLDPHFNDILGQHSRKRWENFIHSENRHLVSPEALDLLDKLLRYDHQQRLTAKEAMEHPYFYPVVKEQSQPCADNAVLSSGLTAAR
Structure (SMILES),pIC50 (Casein kinase II),IC50 (Protein kinase C (PKC)),IC50 [1],pIC50 [2],pEC50 [3],Reduction (Mus musculus),inhibition [4],inhibition (HeLa),inhibition [5],inhibition [6]
COc1ccc2[nH]c3cnccc3c2c1,< 4.60,> 25 µM,> 25 µM,5.40,–,–,–,–,–,–
COc1c(Cl)cc2c3cc[nH]cc-3nc2c1Cl,< 4.60,> 25 µM,> 25 µM,6.77,–,–,–,–,–,–
Clc1cc2c([nH]c3cnccc32)c(Cl)c1OCC1CC1,< 4.60,> 25 µM,> 25 µM,7.10,–,–,–,–,–,–
Fc1ccc2[nH]c3cnccc3c2c1,< 4.60,> 25 µM,> 25 µM,5.70,–,–,–,–,–,–
COc1cccc(C(=O)Nc2cc(Cl)cc3c2[nH]c2cnccc23)c1,< 4.60,> 25 µM,> 25 µM,6.22,–,–,–,–,–,–
N#Cc1ccc2[nH]c3cnccc3c2c1,–,–,–,5.96,–,–,–,–,–,–
FC(F)(F)c1ccc2[nH]c3cnccc3c2c1,–,–,–,5.96,–,–,–,–,–,–
Clc1cc2c3cc[nH]cc-3nc2c(Cl)c1OCC1CCCCC1,< 4.60,> 25 µM,> 25 µM,5.52,–,–,–,–,–,–
COc1ccc2[nH]c3cnccc3c2c1Br,5.70,15 µM,–,6.00,–,–,75%,90%,65%,10%
c1ccc2c(c1)[nH]c1cnccc12 [NORHARMANE],< 4.60,> 25 µM,> 25 µM,4.82,–,–,–,–,–,–
CCOc1c(Cl)cc2c3cc[nH]cc-3nc2c1Cl,< 4.60,> 25 µM,> 25 µM,6.85,–,–,–,–,–,–
Oc1c(Cl)cc2c3cc[nH]cc-3nc2c1Cl,< 4.60,> 25 µM,> 25 µM,4.96,–,–,–,–,–,–
Clc1cc(Cl)c2[nH]c3cnccc3c2c1,< 4.60,> 25 µM,> 25 µM,6.70,–,–,–,–,–,–
Clc1ccc2[nH]c3cnccc3c2c1,< 4.60,> 25 µM,> 25 µM,6.22,–,–,–,–,–,–
Brc1ccc2[nH]c3cnccc3c2c1,< 4.60,> 25 µM,> 25 µM,6.22,–,–,–,–,–,–

# The next lines start with results.
pIC50 (Casein kinase II),IC50 (Protein kinase C (PKC)),IC50 [1],pIC50 [2],pEC50 [3],Structure (SMILES),Reduction (Mus musculus),inhibition [4],inhibition (HeLa),inhibition [5],inhibition [6]
< 4.60,> 25 µM,> 25 µM,< 4.70,–,O=C(CCCO)Nc1cc(Cl)cc2c3cc[nH]cc-3nc12,–,–,–,–,–
–,–,–,5.49,–,O=C(Oc1c(Cl)cc2c3cc[nH]cc-3nc2c1Cl)N1CCOCC1,–,–,–,–,–
< 4.60,> 25 µM,> 25 µM,6.52,–,O=C(Nc1cc(Cl)cc2c1[nH]c1cnccc12)c1ccncc1,–,–,–,–,–
–,–,–,5.89,–,Nc1cc(Cl)cc2c3cc[nH]cc-3nc12,–,–,–,–,–
< 4.60,> 25 µM,> 25 µM,6.15,–,COC(=O)Nc1cc(Cl)cc2c3cc[nH]cc-3nc12,–,–,–,–,–
< 4.60,> 25 µM,> 25 µM,7.00,6.82,O=C(Nc1cc(Cl)cc2c1[nH]c1cnccc12)c1cccnc1,60%,–,–,–,–
< 4.60,> 25 µM,> 25 µM,5.40,–,O=[N+]([O-])c1cc(Cl)cc2c3cc[nH]cc-3nc12,–,–,–,–,–
< 4.60,> 25 µM,> 25 µM,< 4.70,–,O=S(=O)(Nc1cc(Cl)cc2c1[nH]c1cnccc12)c1ccccc1,–,–,–,–,–
< 4.60,> 25 µM,> 25 µM,< 4.70,–,CNC(=O)Nc1cc(Cl)cc2c3cc[nH]cc-3nc12,–,–,–,–,–
< 4.60,> 25 µM,> 25 µM,5.52,–,O=C(Cc1ccccn1)Nc1cc(Cl)cc2c1[nH]c1cnccc12,–,–,–,–,–
< 4.60,> 25 µM,> 25 µM,6.22,–,CC(=O)Nc1cc(Cl)cc2c3cc[nH]cc-3nc12,–,–,–,–,–
< 4.60,> 25 µM,> 25 µM,< 4.70,–,O=C(Nc1cc(Cl)cc2c1[nH]c1cnccc12)N1CCOCC1,–,–,–,–,–
< 4.60,> 25 µM,> 25 µM,6.15,–,O=C(Nc1cc(Cl)cc2c1[nH]c1cnccc12)c1ccccc1,–,–,–,–,–
–,–,–,5.74,–,CN(C)c1cc(Cl)cc2c3cc[nH]cc-3nc12,–,–,–,–,–
< 4.60,> 25 µM,> 25 µM,5.08,–,CS(=O)(=O)Nc1cc(Cl)cc2c3cc[nH]cc-3nc12,–,–,–,–,–
< 4.60,> 25 µM,> 25 µM,< 4.70,–,COc1ccccc1C(=O)Nc1cc(Cl)cc2c1[nH]c1cnccc12,–,–,–,–,–
–,–,–,5.74,–,CNc1cc(Cl)cc2c3cc[nH]cc-3nc12,–,–,–,–,–
< 4.60,> 25 µM,> 25 µM,6.00,–,O=C(Nc1cc(Cl)cc2c1[nH]c1cnccc12)c1ccccn1,–,–,–,–,–
< 4.60,> 25 µM,> 25 µM,5.89,–,COc1ccc(C(=O)Nc2cc(Cl)cc3c2[nH]c2cnccc23)cc1,–,–,–,–,–
< 4.60,> 25 µM,> 25 µM,< 4.70,–,Clc1cc(NCc2ccccc2)c2[nH]c3cnccc3c2c1,–,–,–,–,–
